Assay outcomes (PubChem)
Shown are actives, neighbours in structure and some others; about 10% of the full set was active somewhere.
PMI activator – increases human mannose-6-phosphate isomerase activity; activation factor at 20 µM; 190,000 compounds, 0.005% hits; purified human PMI, coupled resazurin fluorescence, 20 min; active compounds read high; 1 = vehicle control, 0 substrate-free wells;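 active = activation factor of 2 or more at 20 µM, relative to plate controls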
Target sequence (P34949 whole entry, looked up): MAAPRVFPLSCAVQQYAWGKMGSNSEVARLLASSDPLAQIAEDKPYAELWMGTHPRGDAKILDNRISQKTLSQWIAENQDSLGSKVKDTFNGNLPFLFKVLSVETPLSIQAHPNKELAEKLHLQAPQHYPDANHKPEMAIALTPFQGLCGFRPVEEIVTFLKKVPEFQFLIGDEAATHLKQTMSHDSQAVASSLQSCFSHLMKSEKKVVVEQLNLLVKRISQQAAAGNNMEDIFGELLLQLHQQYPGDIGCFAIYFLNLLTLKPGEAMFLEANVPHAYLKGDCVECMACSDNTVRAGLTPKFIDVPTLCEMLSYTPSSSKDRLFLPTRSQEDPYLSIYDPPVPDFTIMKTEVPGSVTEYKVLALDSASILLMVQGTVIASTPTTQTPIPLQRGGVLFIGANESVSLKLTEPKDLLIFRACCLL
Diaphorase act – diaphorase activation or chemical reduction counter-screen; AID 1229; activation factor at 20 µM; Diaphorase/resazurin coupled assay, resorufin fluorescence, 16 min; active compounds read high; 1 = vehicle wells, 0 = NADH-free wells; 190,000 compounds, 0.005% hits;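 active = diaphorase activity raised at least twofold by the compound at 20 µM; inactive = activation factor below 2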
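test system = bacterial diaphorase enzyme (C. kluyveri) | quantity = enzyme 0.07 U/mL final | reagent = NADH substrate 0.114 mM plus resazurin dye 0.1 mM, final | incubation = 16 min enzyme reaction, ambient temperature | buffer or medium = HEPES pH 7.4 buffer with MgCl2 and Tween 20 | signal = fluorescence of resorufin, 544 nm excitation, 590 nm emission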
L major viab – reduces viability of Leishmania major promastigotes; 200,000 compounds, 9% hits; AID 1063; resazurin fluorescence viability; inhibition, % at 10 µM; in the data active = inhibition above about 50%;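 note: promastigotes grown with compound for 44 hours at 28 °C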
PMI act hi M6P – activators of human phosphomannose isomerase at near-saturating mannose 6-phosphate; P34949; coupled PMI enzyme assay, resazurin fluorescence, 20 min; active compounds read high; 1 = untreated enzyme, 0 = substrate-free blank; activation factor at 20 µM; 190,000 compounds, 0.34% hits; AID 1216;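 active = activation factor of 2 or more at 20 µM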
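Test system: human phosphomannose isomerase with PGI, G6PDH, diaphorase coupling enzymes; Amount: PMI at 15 ng/mL final; Reagent: Mannose-6-phosphate 1.0 mM (near-saturating) plus 0.22 mM NADP+; Timing: 20 min, room temperature; Technique: resorufin fluorescence at Ex 544/Em 590 nm; Dosing: 20 µM single dose.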
WT yeast gro inh – growth inhibition of WT yeast, mitochondrial fusion screen. mitochondrial fusion phenotypic screen, WT strain. inhibition, % at 10 µM. 190,000 compounds, 2.1% hits; in the data active = inhibition above about 58%; tested in S. cerevisiae
* marks the source's active call; other numbers are inactive results; . = no result shown.

SMILES | PMI activator | Diaphorase act | L major viab | PMI act hi M6P | WT yeast gro inh
O=C1NC(c2ccccc2)=C(c2nc3ccccc3s2)C(c2ccc(O)cc2)N1 (stereo not given) | 0.9 | 0.9 | 81* | 1 | -12
Cc1ccccc1N/N=C/c1ccc(C#N)cc1 | 1.6 | 0.8 | -9 | 2.4* | -8
O=C(C1CCN(S(=O)(=O)c2cccc3cccnc23)CC1)N1CCN(c2ccc(Cl)cc2)CC1 | 0.9 | 0.6 | 52* | 0.9 | 22
Cn1c(-c2ccc3c(c2)OCO3)cnc1NCc1ccccc1Cl | 1 | 1 | 96* | 1 | 15
N#C/C(=C1/C(=O)Nc2ccc(Br)cc21)c1ccccn1 | 1 | 1 | 47 | 0.9 | 5
CCCCN1C2=C(C(=O)CC(C)(C)C2)C(c2ccccc2)C2=C1c1ccccc1C2=O (stereo not given) | 0.8 | 0.7 | 84* | 0.9 | -2
CCC(NC(=O)C1(C)CC1(Br)Br)c1ccc(C)cc1 (stereo not given) | 1 | 0.8 | 26 | 0.9 | -2
NC(=O)c1ccsc1NC(=O)c1ccc2c(c1)CCCC2 | 1 | 0.7 | -3 | 0.9 | 70*
CC(C)CCNC(=S)Nc1ccc(Br)cc1 | 0.9 | 0.8 | 30 | 0.9 | 68*
CCCCOC(=O)Nc1cccc(C(=O)OCC)c1 | 0.9 | 0.9 | 4 | 0.9 | 73*
CC(NCC(O)COc1ccc(S(=O)(=O)N2CCOCC2)cc1)c1ccccc1 (stereo not given) | 1.1 | 0.9 | 31 | 1 | -9
CCN1CCN(CCNC(=O)C2CCCN(Cc3nc(-c4cccc(Cl)c4)oc3C)C2)CC1 (stereo not given) | 1 | 1 | 94* | 1 | 6
COC(=O)c1ccc([C@@H]2C[C@H]3CN(Cc4cccnc4)C(=O)[C@]34CCCN24)cc1 | 0.9 | 0.9 | -6 | 0.9 | -2
CCS(=O)(=O)c1nc2ccccc2n1Cc1ccccn1 | 1.1 | 1 | -5 | 1.1 | -3
COc1ccc(C2C=C(Nc3ccccc3)C(=O)N2c2ccccc2)cc1OC (stereo not given) | 1.4 | 0.9 | -3 | 1.8 | 12
O=C(COC(=O)CNS(=O)(=O)/C=C/c1ccccc1)Nc1cccc2ccccc12 | 0.9 | 1 | -4 | 0.8 | -32
O=C(CSc1ncn[nH]1)NCc1ccccc1 | 1 | 1.1 | 2 | 1 | 89*
O=C(O)CSC1=NC(=Nc2cccc(Cl)c2)C2(CCCCC2)N1c1ccccc1 | 1.1 | 0.8 | 0 | 1.1 | 10
O=C(NNc1cc(Br)c(O)c(Br)c1)c1ccccc1 | 1.6 | 0.8 | 88* | 2* | 2
CC(=O)Nc1nc(C)c(C(C)=O)s1 | 1 | 0.9 | 0 | 1 | -22
O=C(O)CCn1c2c(c3ccccc31)CCCC2 | 0.8 | 0.9 | -6 | 0.9 | -13
c1ccc2c(c1)OCC(c1csc3ncnc(N4CCOCC4)c13)O2 (stereo not given) | 0.8 | 0.8 | 1 | 0.6 | 16
Cn1cc(S(=O)(=O)Nc2ccc3c(c2)OCCO3)cn1 | 1.2 | 0.9 | -4 | 1 | -1
Cc1ccc2nc(SCC(=O)c3ccc4c(c3)OCO4)[nH]c2c1 | 1 | 1 | 84* | 1.1 | 2
COc1cccc(Nc2nc(NCCO)c3ccccc3n2)c1 | 1.1 | 1.2 | 101* | 1.2 | 60*
SMILES | PMI activator | Diaphorase act | L major viab | PMI act hi M6P | WT yeast gro inh
Cc1c(CCOC(=O)C23CC4CC(CC(C)(C4)C2)C3)sc[n+]1Cc1ccccc1 | 0.9 | 0.9 | 100* | 0.9 | 7
COc1ccc(Cn2nnnc2C(c2ccc(N(C)C)cc2)N2CCC(C(N)=O)CC2)cc1 (stereo not given) | 1 | 1 | 1 | 1 | -6
O=[N+]([O-])/C=C/c1c(OCc2ccccc2)ccc2ccccc12 | 0.9 | 0.9 | 100* | 1 | 77*
COc1cccc(-c2cc3nc4c(c(N5CCC6(CC5)OCCO6)n3n2)CCC4)c1 | 0.8 | 0.6 | 27 | 0.9 | 65*
COc1cccc(Nc2nc(-c3sc(NC(=O)CC(C)C)nc3C)cs2)c1 | 1 | 0.7 | 81* | 0.8 | 1
CC(C)COc1ccc(C(=O)CCN2CCCCC2)cc1 | 0.9 | 1.1 | 96* | 1 | 10
O=C(Nc1ccccn1)c1ccc([N+](=O)[O-])o1 | 0.9 | 0.9 | 99* | 0.9 | 14
O=C(Nc1ccc(Oc2ccc(NC(=O)c3ccco3)c(NC(=O)c3ccco3)c2)cc1)c1ccco1 | 0.8 | 0.8 | 98* | 0.9 | 7
CC(=O)c1ccc(Sc2nnnn2-c2ccccc2)c([N+](=O)[O-])c1 | 0.8 | 0.8 | 100* | 0.9 | -10
Cc1ccccc1-n1c(-c2ccc(Cl)cc2)cnc1SCC(=O)NC1CCS(=O)(=O)C1 (stereo not given) | 1 | 0.8 | 18 | 1.1 | 8
C/C(CC(=O)Nc1ccc2c(c1)OCO2)=N\NC(=O)OC(C)(C)C | 0.9 | 0.8 | 6 | 0.7 | -15
COc1ccccc1C(=O)Nc1nnc(-c2ccc3c(c2)CCCC3)o1 | 1.1 | 1 | -2 | 1 | 60*
CCNC(=O)C/C(C)=N/NC(=O)C(=O)Nc1ccc(CC)cc1 | 1.1 | 0.9 | -2 | 1 | 2
COc1ccc(OCC2c3cc(OC)c(OC)cc3CCN2C(=O)C(C)C)cc1 (stereo not given) | 0.9 | 0.8 | 30 | 0.9 | -3
Cc1[nH]c2ccc(F)cc2c1CCN(Cc1cccnc1)C(=S)Nc1ccccc1 | 1 | 0.9 | 100* | 0.9 | -21
COc1ccc2cc3cc(C(=O)NCCN4CCc5ccccc5C4)sc3nc2c1 | 0.9 | 1.1 | 50* | 1 | 58*
CCC1CCCCN1C(=O)CSc1nc2ccsc2c(=O)n1Cc1ccccc1 (stereo not given) | 0.9 | 0.7 | 58* | 1 | 22
CCCCCCc1cc2cc(S(=O)(=O)c3ccc(Cl)cc3)c(=O)oc2cc1O | 1.1 | 1 | -7 | 1.1 | 88*
COc1ccc(C(=O)NCC(c2cccnc2)N2CCN(c3ccccc3)CC2)cc1OC (stereo not given) | 1 | 0.9 | 81* | 1 | 0
Cc1cc(C)c(OCCOCCN2CCNCC2)c(C)c1 | 1.1 | 0.9 | 15 | 1.1 | -19
CCN1CCCC1CNCc1cccc(OC)c1OCc1ccccc1 (stereo not given) | 1.1 | 0.9 | 85* | 1.1 | -10
FC(F)(F)c1nnc2c(Sc3ccccc3)nc3ccccc3n12 | 0.9 | 0.8 | 2 | 0.9 | -25
Cc1nc(N2CCOCC2)[nH]c(=O)c1C | 1 | 1 | -6 | 1 | -11
CN(C)CCCNS(=O)(=O)c1ccc(N2CCC(c3ccc(Cl)cc3)=N2)cc1 | 0.8 | 1 | 100* | 0.9 | .
CCc1cccc(C)c1NC(=S)N(CCCN1CCOCC1)Cc1cccnc1 | 1 | 1 | 12 | 1 | -4
CCN(Cc1ccccc1)C(=O)C1CCN(Cc2ccc(SC)cc2)CC1 | 0.9 | 0.9 | 88* | 1 | -14
